Compounds with a hit are over-represented: about 4.3% of the library has one in this group of screens.
B2AR ag: beta2AR agonists driving receptor internalization, primary screen, cell-based, FAP fluorogen, flow cytometry. response, % (concentration not given with the values). Beta-2 adrenergic receptor (Homo sapiens), P07550. Am2.2-beta2AR cells. 0.43% of 340,000 active. AID 504454, 2011;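 active = response above a set limit, near 3 SD of response in nonfluorescent compounds, cut at about 42% in these data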
MC4R ag barr: MC4R agonists recruiting beta-arrestin, primary screen, cell-based, luminescence, agonist arm of biased-ligand search | activation, % at 8.9 µM | U2OS MC4R beta-arrestin complementation; percent of melanotan II response, DMSO zero | Melanocortin receptor 4 (Homo sapiens), P32245 | 0.98% of 360,000 active | AID 540308, 2011;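 active = activation above a per-plate cutoff, the mean activation of sample wells on that plate plus 3 SD, cut at about 8% in these data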
m5-HT2A agonist: mouse Htr2a agonists via beta-arrestin recruitment, primary screen, cell-based, luminescence. CHO-K1 mHTR2A beta-arrestin complementation; percent of 30 µM serotonin response. 5-hydroxytryptamine receptor 2A (Mus musculus), P35363. activation, % at 7.6 µM. AID 624169, 2012. 0.66% of 360,000 active;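 active = activation above a run cutoff, the mean activation of all tested compounds plus 3 SD, cut at about 14% in these data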;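 also: 0% = plate median of compound wells and 100% = 30 µM serotonin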
Target sequence (P35363 whole entry, looked up): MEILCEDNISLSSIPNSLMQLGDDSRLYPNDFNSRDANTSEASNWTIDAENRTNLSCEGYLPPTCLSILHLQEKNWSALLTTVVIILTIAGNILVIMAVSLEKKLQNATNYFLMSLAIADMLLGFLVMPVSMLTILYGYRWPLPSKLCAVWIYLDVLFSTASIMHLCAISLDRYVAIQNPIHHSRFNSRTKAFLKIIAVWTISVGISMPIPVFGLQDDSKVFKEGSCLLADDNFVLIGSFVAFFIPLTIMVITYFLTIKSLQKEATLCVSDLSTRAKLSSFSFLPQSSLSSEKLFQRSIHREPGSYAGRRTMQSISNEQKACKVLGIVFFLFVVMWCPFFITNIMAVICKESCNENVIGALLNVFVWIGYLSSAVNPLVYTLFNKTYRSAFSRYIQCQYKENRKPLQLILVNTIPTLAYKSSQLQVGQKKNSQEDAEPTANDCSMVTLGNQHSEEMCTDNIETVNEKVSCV
MC4R antagonist: MC4R antagonists of cAMP signaling, primary screen, cell-based, TR-FRET, antagonist arm of biased-ligand search; Melanocortin receptor 4 (Homo sapiens), P32245; MC4R-expressing cells, MTII-stimulated cAMP, LANCE TR-FRET; inhibition, % at 6.5 µM; 0.48% of 360,000 active; AID 540295, 2011;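 active = inhibition above its plate's cutoff, the mean of tested wells on that plate plus 3 SD, cut at about 29% in these data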;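 also: 0% = Melanotan II alone and 100% = Melanotan II plus saturating MCL0020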
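Material: human MC4R-expressing U2OS cells. Probe or stimulus: Melanotan II challenge. Dosing: 6.5 µM single dose. Times: 30-min compound, 1-h challenge, 1-h detection, room temperature. Technique: TR-FRET with Eu-cAMP and labeled anti-cAMP, 671 nm. Replication: singlicate.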
TAAR1 ag: human TAAR1 agonists, primary screen, Fluo-8 calcium fluorescence, CHO RD-HGA16 cells. Trace amine-associated receptor 1 (Homo sapiens), Q96RJ0. vehicle wells 0%, saturating PEA agonist 100%. activation, % at 3 µM. 0.99% of 360,000 active;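 active = activation above the mean activation of all test compounds in the run plus 3 SD, cut at about 38% in these data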
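Test system: RD-HGA16 (CHO) cells co-expressing Gα16 and hTAAR1 / Benchmarks: DMSO vehicle as 0%, PEA at EC100 as 100% / Repeats: no replicates (n 1) / Measure: % activation from peak over basal fluorescence ratio, DMSO-to-PEA scaled / Timing: 17-24 h plating, Fluo-8 75 min 37 °C, 30 min RT / Technique: kinetic Fluo-8 calcium fluorescence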
TAAR1 antagonist: human TAAR1 antagonists, primary screen, Fluo-8 calcium fluorescence, CHO RD-HGA16 cells. Trace amine-associated receptor 1 (Homo sapiens), Q96RJ0. antagonist. inhibition, % at 3 µM. 1.5% of 360,000 active. AID 624466, 2012;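 active = inhibition above a per-plate cutoff, the mean inhibition of test compounds on that plate plus 3 SD, cut at about 49% in these data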;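 also: 0% = DMSO plus EC80 beta-PEA response and 100% = DMSO alone without agonist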
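Test system: hTAAR1-expressing CHO RD-HGA16 cells, Gα16-coupled; Probe or stimulus: EC80 β-phenethylamine stimulus; Compound dosing: single nominal final test compound concentration of 3 µM; Timing: 140 s kinetic read after compound, 140 s after agonist; Signal: Fluo-8 calcium-sensitive fluorescence; Measure: % inhibition of agonist calcium response; Controls: DMSO and EC80 PEA controls.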
TAAR1 nonsel count: nonselective antagonists in TAAR1 counter-screen cells, counter-screen for hTAAR1 antagonist project, cell-based, fluorescence, calcium; shares compounds with TAAR1 antagonist; counterscreen cell line, antagonist mode; inhibition, % at 3 µM; 77% of 2,400 active; in the data active = inhibition above about 22%;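 also: CHO-Ga16 host cells stimulated with ATP at an EC80 level; 0% = agonist EC80 plus vehicle and 100% = vehicle without agonist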
TAAR1 ant conf: human TAAR1 antagonists, retest of hits, confirmation, cell-based, fluorescence | shares compounds with TAAR1 antagonist | TAAR1-expressing cells, fluorescence antagonist read-out | inhibition, % at 3 µM | 40% of 2,400 active; in the data active = inhibition above about 49%;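 also: CHO-Ga16 host cells challenged with agonist PEA near its EC80; 0% = agonist at EC80 plus vehicle and 100% = vehicle with no agonist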
Ga16 ag counter: calcium activation in Ga16-expressing cells, counter-screen for TAAR1 antagonist project, cell-based, fluorescence | shares compounds with TAAR1 antagonist | agonist counterscreen | activation, % at 3 µM | 18% of 2,400 active; in the data active = activation above about 12%;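 also: 0% = vehicle wells and 100% = saturating stimulus response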
TAAR1 ag counter: TAAR1 activation by candidate antagonists – cell-based, fluorescence, counter-screen for TAAR1 antagonist project; 2% of 2,400 active; AID 651955, 2012; shares compounds with TAAR1 antagonist; hTAAR1 cell line, agonist mode; activation, % at 3 µM; in the data active = activation above about 37%;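 also: CHO cells stably expressing TAAR1 with calcium dye readout; 0% = DMSO vehicle and 100% = full agonist response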
* hit, by the source's call; · = no result shown.

SMILES	B2AR ag	MC4R ag barr	m5-HT2A agonist	MC4R antagonist	TAAR1 ag	TAAR1 antagonist	TAAR1 nonsel count	TAAR1 ant conf	Ga16 ag counter	TAAR1 ag counter
O=C(N/N=C/c1ccccc1F)c1ccccc1OCc1ccccc1	-0.4	1.1	-7.7	12.7	6.8	51.2*	8.9	35.4	4.4	3.6
O=c1[nH]c(CSc2nnc(-c3cccnc3)n2C2CCCCC2)nc2ccccc12	8.5	-0.2	4.7	6.8	22.9	65.0*	27.6*	55.9*	10.8	14.3
COC(=O)[C@H](Cc1ccccc1)N1CC(N2CCCC2)CS1(=O)=O (some centres not stated)	·	·	·	·	2.4	-9.4	·	·	·	·
COc1ccccc1NC(=O)c1ccc(NC(=O)COC(=O)CCC2CCCC2)cc1	-13.3	-0.2	3.9	-3.7	13.6	57.7*	19.0	16.8	2.9	6.1
CCN(C(=O)COC(=O)C1CCC(C(C)(C)C)CC1)c1c(N)n(Cc2ccccc2)c(=O)[nH]c1=O (configuration not stated)	-13.4	-0.2	5.0	2.3	0.2	-22.5	·	·	·	·
Cc1ccc(C(=O)N2CCC(C(=O)c3ccc(Cl)cc3)CC2)cc1	3.9	-1.9	-0.9	-2.0	-0.7	-10.5	·	·	·	·
COc1ccc(-c2nc(-c3ccccc3)c(-c3cccs3)[nH]2)cc1OC	11.9	1.8	8.4	17.0	15.3	43.8	·	·	·	·
CCN(CC)C(=O)[C@H]1C[C@@H]2[C@H](C[C@@H](c3ccccc3)[C@H]1C)N(c1ccc(F)cc1)C(=O)N2CCCOc1ccccc1	·	·	·	·	3.6	68.8*	30.3*	57.8*	5.2	5.4
COc1ccc(NC(=O)c2cc(-c3cccnc3)nc3c(C)c(C)ccc23)c(OC)c1	18.6	-0.9	-1.0	1.7	8.2	20.4	·	·	·	·
O=C(COC(=O)c1cncc(Br)c1)NCc1ccc(Cl)cc1	-3.7	-0.4	1.1	6.3	-3.9	-13.9	·	·	·	·
Fc1ccc2cnc(-c3ccccc3)c(-c3ccc(C(F)(F)F)cc3)c2c1	4.1	1.5	6.3	11.2	0.2	63.2*	8.6	37.3	4.0	-1.0
COC(=O)C1=C(C)N(Cc2ccccc2C(F)(F)F)C(=NCc2ccccc2C(F)(F)F)NC1c1ccc(Cl)cc1 (configuration not stated)	·	·	·	·	0.9	-24.9	·	·	·	·
Nc1ccc2oc3ccccc3c2c1	0.2	-1.8	6.5	11.9	-0.2	-5.8	·	·	·	·
COCCn1c(NCc2ccco2)nc2c1c(=O)[nH]c(=O)n2C	-8.2	-0.8	-3.6	6.3	1.5	-4.4	·	·	·	·
COc1ccc(-n2nc(C(=O)NCC(=O)N3CCCC3)c3ccccc3c2=O)cc1Cl	-16.2	-1.4	7.0	15.2	3.3	-11.2	·	·	·	·
COC(=O)Cc1ccc(NC(=O)c2ccc3c(c2)C(=O)N(Cc2ccco2)C3=O)cc1	-3.0	5.1	-0.3	10.7	14.9	-25.5	·	·	·	·
Cc1cccc(/C=C2\Sc3ccc(C(=O)N4CCC(C(N)=O)CC4)cc3N(C)C2=O)c1	-7.7	-2.1	-9.7	4.0	7.5	60.2*	17.6	26.0	5.9	5.5
O=C(Nc1cccc(Cl)c1Cl)c1ccc(-c2ccccc2)cc1	-6.5	4.4	-3.5	-0.9	15.4	60.1*	35.1*	89.8*	9.1	12.2
O=C(CSc1ccccc1C(=O)NCc1ccccc1)NC1CCCCCCC1	-39.0	-0.9	6.2	-0.5	12.5	54.5*	18.0	30.9	6.1	2.5
CCN1CCN(Cc2ccc(NC(=O)c3cccc(-c4ccc5nc(NC(=O)C6CC6)sc5n4)c3)cc2C(F)(F)F)CC1	·	·	·	·	17.4	65.7*	44.2*	59.7*	11.3	12.5
COc1cc(/C=N/NC(=O)c2cccc(NC(=O)c3ccccc3)c2)ccc1O	23.4	1.8	-9.2	21.2	14.3	64.5*	30.5*	56.9*	7.2	6.6
Cc1ccc(OCCCC(=O)N2CCN(S(=O)(=O)c3cccc(F)c3)CC2)cc1	9.0	1.9	1.3	3.1	12.9	2.7	·	·	·	·
O=C(c1cc(-c2cccc3ccccc23)nc2ccccc12)N1CCN(CCO)CC1	11.0	2.7	7.3	8.5	16.4	53.9*	27.7*	43.5	8.7	9.9
COCCNC(=S)N/N=C/c1ccc([N+](=O)[O-])cc1	-1.3	-0.5	-2.4	-1.0	-1.9	0.6	·	·	·	·
COc1ccc(NC(=O)C2CCCN(S(=O)(=O)c3cccc4cccnc34)C2)c(OC)c1 (configuration not stated)	0.9	-0.2	-4.9	13.7	7.0	64.5*	22.7*	29.5	6.8	6.7
CCCCNC(=O)C1c2ccccc2OCC(=O)N1Cc1ccccn1 (configuration not stated)	·	·	-0.7	·	3.0	-3.9	·	·	·	·
O=C(Cc1c[nH]c2ccccc12)Nc1ccc(Nc2cccnc2)c(-c2cc(F)cc(F)c2)c1	·	·	·	·	18.3	89.0*	36.2*	57.0*	14.3*	15.2
COc1ccc(/C=N/NC(=O)c2cc3c(ccc4ccccc43)o2)c(OC)c1	9.5	2.6	-2.4	-1.9	0.7	63.0*	21.6*	44.2	4.2	2.3
O=C(NCc1ccc(F)cc1)c1cccc2c1C(=O)c1ccc(N3CCOCC3)cc1S2(=O)=O	-0.5	1.4	12.4	6.9	35.5	55.5*	27.4*	45.4	9.2	6.9
COc1ccccc1Cc1c(-c2cccc(Cl)c2)nc2c3ccccc3ccn12	·	·	·	·	-0.5	-39.0	·	·	·	·

Screening results deposited in PubChem by several laboratories.
